SMILES strings stand for the structures. ≈ marks a conversion by molar mass, not a printed value. Where “and” joins values, the source holds several entries; their conditions need not be identical. Identical values can stand only once.

The nature of series [1]: Aqueous solubility at room temperature. In kind it is physicochemical. The following applies: water; read-out: S. The method, boiled down: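 Solubility in water, given in mg/mL, determined at room temperature.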
Series [2] has as its system Rattus norvegicus. Description: (§1) Compound was tested in the rat after peroral administration for its ability to inhibit the in vivo blood platelet aggregation induced by collagen. In kind it is functional. The method, boiled down: (§2)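 Oral dosing of male Wistar rats at 0.2 mmol/kg/day for 5 days, alongside a placebo group. On day 5 under pentobarbitone anesthesia, collagen was infused via a cannula in the right common carotid artery. EDTA blood samples were taken 60 and 90 s after the start of infusion, and platelets were counted by Coulter counter. Value is the increase in circulating platelets relative to placebo, at 60 s unless stated.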

Series [3] deals with Rattus norvegicus. Description: (§3) Compound was tested in the rat after intraperitoneal administration for its ability to inhibit the in vivo blood platelet aggregation induced by collagen; Not determined because of toxicity. In kind it is organism-based. The settings on record: ip. The method, boiled down:
(§4)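 Male Wistar rats dosed ip at 0.2 mmol/kg/day for 5 days, with a placebo group run in parallel. On day 5 rats were anesthetized with pentobarbitone (40-50 mg/kg ip) and collagen was infused through a cannula in the right common carotid. Blood was taken into EDTA at 60 and 90 s. Platelets were Coulter-counted after thrombo-oil separation. Read-out: rise in circulating platelets versus placebo, at 60 s unless noted.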

The test system of series [4] is Rattus norvegicus. Description: In vivo inhibition of blood platelet aggregation induced by collagen, intraperitoneal administration. In kind it is functional. The method, boiled down:
as §4

The test system of series [5] is Rattus norvegicus. Briefly: Compound was tested in the rat after intraperitoneal administration for its ability to inhibit the in vivo blood platelet aggregation induced by collagen. The class given is ADME, organism-based. The settings on record: po, in the assay text read “oral” for “intraperitoneal”.
The test system of series [6] is Rattus norvegicus. The description is as §3. In kind it is functional, organism-based. The method, boiled down: as §4
The subject of series [7] is Rattus norvegicus. Briefly: Compound was tested in the rat after peroral administration for its ability to inhibit the in vivo blood platelet aggregation induced by collagen,. The class given is organism-based. The following applies: po. The gist of the method: as §2
The test system of series [8] is Rattus norvegicus. The series is described as §1. The following applies: po. The class given is ADME, organism-based. The gist of the method: as §2
Series [9] concerns Rattus norvegicus. Description: Compound was tested in the rat after peroral administration for its ability to inhibit the in vivo blood platelet aggregation induced by collagen; Only at 90s after collagen administration. The class given is organism-based. The following applies: po. The gist of the method: as §2

With `COc1cc2c3c(cccc3c1)CN(C(=N)NO)C2.Cl`, the solubility in [1] was 18000 µg/mL. In the series with Rattus norvegicus [2], the Increase is on record as -5%.

For `COc1cc2c3c(c1OC)CCCC3CN(C(=N)NO)C2.Cl` (stereo not given), the solubility in [1] was above 50000 µg/mL.

In the case of `Cl.N=C(N)N1Cc2cccc3c(Cl)ccc(c23)C1`, the solubility in series [1] turned out to be 2500 µg/mL. The Increase result with Rattus norvegicus [3] is listed as “Toxic”.

Consider `Cl.N=C(Nc1ccc(C(N)=O)cc1)N1Cc2cccc3c2C(CCC3)C1` (stereo not given), for which the solubility in series [1] is below 3000 µg/mL. Besides, in the series on Rattus norvegicus [2], the Increase amounted to 7%.

Regarding `C/N=C(\NC)N1Cc2cccc3c2C(CCC3)C1` (stereo not given), the solubility in [1] worked out at 20000 µg/mL (≈ 82.2 mM). In addition, in the series with Rattus norvegicus [4], the Increase worked out at 2%.

For `CN(C)c1ccc(NC(=N)N2Cc3cccc4c3C(CCC4)C2)cc1.Cl` (stereo not given), the solubility in series [1] stood at 4000 µg/mL. Moreover, the Increase in the series with Rattus norvegicus [2] is reported as 4%.

On to `Cc1ccc2c3c1CCCC3CN(C(=N)N)C2.Cl` (stereo not given), for which the solubility in series [1] worked out at 16000 µg/mL. The results for the Increase result in the series with Rattus norvegicus [3] and with Rattus norvegicus [5] were “Toxic” and 16%, respectively.

On to `CC(C)=N/N=C(\N)N1Cc2cccc3c2C(CCC3)C1.Cl` (stereo not given), for which the Increase entry was “Toxic” with Rattus norvegicus [6] and 0% in the series with Rattus norvegicus [7].

For the compound `N/C(=N\c1ccc(N)cc1)N1Cc2cccc3c2C(CCC3)C1` (stereo not given), the solubility in [1] was below 5000 µg/mL. The Increase entry in the series with Rattus norvegicus [3] was “Toxic”; in the series with Rattus norvegicus [8] it was 8%.

In the case of `Cc1ccc2c3c1CCCC3CN(C(=N)NO)C2.Cl` (stereo not given), in series [1], the solubility was found to be 18000 µg/mL. The Increase in the series on Rattus norvegicus [4] is reported as 45%.

For the compound `COc1ccc2c3c1CCCC3CN(C(=N)NO)C2.Cl` (stereo not given), the solubility in series [1] stood at 5000 µg/mL. The Increase with Rattus norvegicus [9] came out at 8%; with Rattus norvegicus [4], 70%.

For the compound `Cl.N/C(=N\O)N1Cc2cccc3c2C(CCC3)C1` (stereo not given), the solubility in series [1] was 12000 µg/mL. The Increase with Rattus norvegicus [4] was 42% and 23%.

Turning to `Cl.Cl.N/C(=N\c1ccc(N)cc1)N1Cc2cccc3cccc(c23)C1`, the solubility in series [1] is 60000 µg/mL. The Increase in the series with Rattus norvegicus [2] is listed as 8%.

For `N=C(Nc1ccccc1)N1Cc2cccc3c2C(CCC3)C1` (stereo not given), the solubility in [1] is below 3000 µg/mL. Further, the Increase in the series with Rattus norvegicus [4] is on record as -11%.

With `C/N=C(/NC)N1Cc2cccc3cccc(c23)C1`, the solubility in series [1] was determined as 25000 µg/mL (≈ 104 mM). Further, the Increase with Rattus norvegicus [4] came to 1%.

On to `N/C(=N\c1ccc([N+](=O)[O-])cc1)N1Cc2cccc3c2C(CCC3)C1` (stereo not given), for which the Increase entry in the series on Rattus norvegicus [6] was “Toxic”; with Rattus norvegicus [7], -7%.

Turning to `N=C(Nc1ccc(S(N)(=O)=O)cc1)N1Cc2cccc3c2C(CCC3)C1` (stereo not given), the solubility in series [1] is below 3000 µg/mL. The Increase in the series on Rattus norvegicus [2] was 3%.

As to `N#CNC(=N)N1Cc2cccc3c2C(CCC3)C1` (stereo not given), the solubility in series [1] is below 3000 µg/mL. The Increase in the series on Rattus norvegicus [4] turned out to be 1%.

For `N=C(Nc1ccc(Cl)cc1)N1Cc2cccc3c2C(CCC3)C1` (stereo not given), the solubility in series [1] was below 4000 µg/mL. In addition, the Increase with Rattus norvegicus [2] came out at 7%.

Take `COc1ccc2c3c1CCCC3CN(C(=N)N)C2.Cl` (stereo not given): the solubility in [1] is 17000 µg/mL.

Take `Cc1ccc2c3c(cccc13)CN(C(=N)NO)C2.Cl`: the solubility in [1] is 5000 µg/mL. Moreover, the Increase in the series on Rattus norvegicus [4] is 16% and 14%.

On to `Cl.N/C(=N\O)N1Cc2cccc3c(Cl)ccc(c23)C1`, for which the solubility in [1] was 3000 µg/mL. For the same compound, the Increase in the series with Rattus norvegicus [4] is 44% and 18%.

As for `COc1ccc(NC(=N)N2Cc3cccc4cccc(c34)C2)cc1`, the solubility in series [1] is below 5000 µg/mL. Also, the Increase in the series on Rattus norvegicus [4] is given as -2%.

For `C/N=C(\N)N1Cc2cccc3c2C(CCC3)C1` (stereo not given), in [1], the solubility was below 3000 µg/mL. The Increase with Rattus norvegicus [2] is 30% and 12%.

Take `COc1ccc(NC(=N)N2Cc3cccc4c3C(CCC4)C2)cc1` (stereo not given): the solubility in series [1] is below 3000 µg/mL. Besides, the Increase result is reported as “Toxic” in the series with Rattus norvegicus [3] and 7% in the series with Rattus norvegicus [8].

On to `Br.N/C(=N\c1ccc(C(=O)O)cc1)N1Cc2cccc3c2C(CCC3)C1` (stereo not given), for which, in series [1], the solubility was below 3000 µg/mL. Besides, the Increase in the series with Rattus norvegicus [2] was determined as 2%.

On to `Cl.N/N=C(/N)N1Cc2cccc3c2C(CCC3)C1` (stereo not given), for which the solubility in series [1] is 60000 µg/mL.

In the case of `Cl.N/C(=N\O)N1Cc2cccc3cccc(c23)C1`, in [1], the solubility is 4000 µg/mL. The Increase in the series with Rattus norvegicus [4] was 36% and 23%.

On to `CN(C)/N=C(/N)N1Cc2cccc3cccc(c23)C1.Cl`, for which the solubility in [1] is 25000 µg/mL. Also, the Increase in the series with Rattus norvegicus [2] is on record as -2%.

For the compound `Cl.N=C(N)N1Cc2cccc3cccc(c23)C1`, the solubility in [1] was 10000 µg/mL. For the same compound, the Increase in the series with Rattus norvegicus [4] is 38% and 28%.

With `Cl.N/N=C(/N)N1Cc2cccc3cccc(c23)C1`, the solubility in series [1] was found to be 10000 µg/mL.

As for `Cl.N=C(N)N1Cc2cccc3c2C(CCC3)C1` (stereo not given), in series [1], the solubility was 60000 µg/mL.

For the compound `CC(=O)NC(=N)N1Cc2cccc3cccc(c23)C1.Cl`, the solubility in series [1] came to 35000 µg/mL. Besides, the Increase in the series with Rattus norvegicus [4] came to 17%.

Source of the values: ChEMBL document CHEMBL1122078, “Inhibitors of blood platelet aggregation. Activity of some 1H-benz[de]isoquinolinecarboximidamides on the in vivo blood platelet aggregation induced by collagen” (J Med Chem, 1982).
